Screening results: PubChem BioAssay, several laboratories
Mac1 fbg inh – CD11b/CD18-fibrinogen binding inhibition; P05107+P11215; K562 CD11b/CD18 adhesion to fibrinogen, ATPlite luminescence; Mn2+ added to activate the integrin; inhibition, % at 10 µM; 93,000 tested, 0.54% active; AID 1497;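 active = primary inhibition of 50% or more at 10 µM, then 40% or more on retest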
MT1-MMP txn act – MT1-MMP promoter transcription activation. HT1080 MT1-MMP promoter luciferase reporter, luminescence, overnight; hits give high values. AID 750. activation factor at 10 µM. 86,000 tested, 0.16% active;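 active = activation factor of at least 2 for MT1-MMP transcription at 10 µM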
TNAP act mid DEA – human TNAP activation, intermediate phosphate acceptor; 64,000 tested, under 10 active; AID 813; activation factor at 20 µM; purified TNAP, CDP-star luminescence, 100 mM DEA, 30 min; hits give high values; scale: 0 levamisole-inhibited, 1 vehicle-only enzyme; P05186;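 active = activation factor of at least 2 at 20 µM, relative to controls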
Mac1 fbg enh – enhancers of human CD11b/CD18 binding to fibrinogen | K562 CD11b/CD18 adhesion to fibrinogen, ATPlite luminescence | activation, % at 10 µM | 93,000 tested, 0.07% active | AID 1499;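 active = 10 µM primary screen giving 50% or more activity, confirmed by 40% or more on retest at that dose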
SF1 activator – SF-1 (human) activation. Q13285. CHO-K1 Gal4-SF-1 LBD luciferase reporter; % increase over DMSO SF-1-specific signal. activation, % at 10 µM. 65,000 tested, 1.9% active;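 active = activation above the mean activation of all tested compounds plus 3 SD, cut at about 50% in these data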
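Material: Gal4–SF-1 LBD one-hybrid luciferase reporter in CHO-K1 cells | Amount: 4,000 cells per well | Compound dosing: 10 µM single point, 1% DMSO | Schedule: 20 h compound treatment, 37 °C | Measured by: SteadyLite luciferase luminescence | Evaluation: Percent activation versus DMSO | Control set: DMSO-treated SF-1-transfected cells as negative, DMSO-treated mock-transfected cells lacking SF-1 as background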
RORA act – RORA (human) activation; P35398; CHO-K1 Gal4-RORA LBD luciferase reporter, luminescence; percent increase over mock-subtracted basal signal; activation, % at 10 µM; 65,000 tested, 1.5% active; AID 560;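 active = activation above the mean of all tested compounds plus 3 SD, cut at about 49% in these data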
Target sequence (P35398 whole entry, looked up, the tested form may be a part): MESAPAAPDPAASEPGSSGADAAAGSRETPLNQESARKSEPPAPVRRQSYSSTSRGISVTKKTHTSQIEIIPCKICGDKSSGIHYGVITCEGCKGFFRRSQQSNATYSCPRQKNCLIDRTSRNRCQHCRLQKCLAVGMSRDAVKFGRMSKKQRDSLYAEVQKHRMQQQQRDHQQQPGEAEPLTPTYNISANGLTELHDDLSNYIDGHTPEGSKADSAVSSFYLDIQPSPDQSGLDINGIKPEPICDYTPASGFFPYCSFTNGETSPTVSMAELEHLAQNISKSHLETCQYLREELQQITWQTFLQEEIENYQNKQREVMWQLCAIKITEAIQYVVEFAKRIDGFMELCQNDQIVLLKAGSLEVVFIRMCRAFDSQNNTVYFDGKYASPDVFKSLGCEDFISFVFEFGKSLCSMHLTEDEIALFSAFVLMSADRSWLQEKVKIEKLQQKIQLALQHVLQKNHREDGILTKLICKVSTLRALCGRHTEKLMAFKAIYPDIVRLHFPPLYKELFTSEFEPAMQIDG
Hits are given with their value. Most compounds without a hit are left out; they make up all but 2.1% or so of the library.

What do the screens show for `CCCc1nc(NCC2CCCO2)c2nnn(Cc3ccccc3)c2n1` (centres undefined)?
MT1-MMP txn act: inactive

What do the screens show for `O=c1oc(-c2ccccc2Cl)nc2ccsc12`?
Mac1 fbg inh: inactive; MT1-MMP txn act: inactive; Mac1 fbg enh: inactive

How did Cc1nnc2n(-c3ccccc3)c(=O)c3c4c(sc3n12)COC(C(C)C)C4 (centres undefined) do in these assays?
Mac1 fbg inh: inactive; MT1-MMP txn act: inactive; TNAP act mid DEA: inactive; Mac1 fbg enh: inactive; SF1 activator: inactive; RORA act: inactive

How did c1ccc(-n2ncc3c(NCCCN4CCOCC4)ncnc32)cc1 do in these assays?
MT1-MMP txn act: inactive; TNAP act mid DEA: inactive; SF1 activator: inactive; RORA act: inactive

How did c1cncc(-c2noc(CC3CCCCC3)n2)c1 do in these assays?
Mac1 fbg inh: inactive; MT1-MMP txn act: inactive; Mac1 fbg enh: inactive

How did O=C(CSCC(=O)N1CCOCC1)Nc1nc(-c2ccc3c(c2)OCO3)cs1 do in these assays?
Mac1 fbg inh: inactive; MT1-MMP txn act: inactive; TNAP act mid DEA: inactive; Mac1 fbg enh: inactive; SF1 activator: inactive; RORA act: 52

What do the screens show for `Nc1nc(NC(=O)c2cccs2)nn1-c1ccccc1`?
Mac1 fbg inh: inactive; MT1-MMP txn act: inactive; TNAP act mid DEA: inactive; Mac1 fbg enh: inactive; SF1 activator: 77; RORA act: inactive

What do the screens show for `Cc1ccc(OCc2nc(C#N)c(NCc3ccco3)o2)cc1`?
Mac1 fbg inh: inactive; MT1-MMP txn act: inactive; TNAP act mid DEA: inactive; Mac1 fbg enh: inactive; SF1 activator: inactive; RORA act: inactive

What do the screens show for `CC1CCC(NC(=O)Cn2c(=O)[nH]c3ccsc3c2=O)CC1` (centres undefined)?
Mac1 fbg inh: inactive; MT1-MMP txn act: inactive; TNAP act mid DEA: inactive; Mac1 fbg enh: inactive; SF1 activator: inactive; RORA act: 51

How did Cn1c2ccccc2c2ncn(CCC3=CCCCC3)c(=O)c21 do in these assays?
Mac1 fbg inh: inactive; MT1-MMP txn act: inactive; TNAP act mid DEA: inactive; Mac1 fbg enh: inactive; SF1 activator: 51; RORA act: inactive

What do the screens show for `COCCn1c(C)cc(C(=O)COC(=O)c2cc3c(s2)CCC3)c1C`?
Mac1 fbg inh: inactive; MT1-MMP txn act: inactive; TNAP act mid DEA: inactive; Mac1 fbg enh: inactive; SF1 activator: inactive; RORA act: inactive

What do the screens show for `CCC1CCCCN1c1nc2c(c(=O)n(C)c(=O)n2C)n1CCSc1nc2ccccc2o1` (centres undefined)?
MT1-MMP txn act: inactive; TNAP act mid DEA: inactive; SF1 activator: inactive; RORA act: inactive

Results for CCCCNc1ncnc2c1cnn2-c1ccc(Cl)cc1 ?
Mac1 fbg inh: inactive; MT1-MMP txn act: inactive; TNAP act mid DEA: inactive; Mac1 fbg enh: inactive; SF1 activator: 90; RORA act: 109

How did O=C(/C=C/c1cc([N+](=O)[O-])ccc1OC(F)F)Nc1cccc(OC(F)F)c1 do in these assays?
Mac1 fbg inh: inactive; Mac1 fbg enh: inactive

How did CCOc1ccc(OCc2cccc(C(=O)O)c2)cc1 do in these assays?
Mac1 fbg inh: 59; MT1-MMP txn act: inactive; TNAP act mid DEA: inactive; Mac1 fbg enh: inactive; SF1 activator: inactive; RORA act: inactive

How did C=CCNc1ncnc2c1[nH]c1ccc(Cl)cc12 do in these assays?
Mac1 fbg inh: 87; MT1-MMP txn act: inactive; Mac1 fbg enh: inactive

What do the screens show for `Cc1cccn2c(=O)c3cc(C#N)c(=O)n(CC4CCCO4)c3nc12` (centres undefined)?
Mac1 fbg inh: inactive; Mac1 fbg enh: inactive

What do the screens show for `O=C(Nc1ccc2nn(-c3ccccc3)nc2c1)c1cccs1`?
Mac1 fbg inh: inactive; MT1-MMP txn act: inactive; TNAP act mid DEA: inactive; Mac1 fbg enh: inactive; SF1 activator: 70; RORA act: inactive

What do the screens show for `Cc1ccc(-c2nc3sc4c(c3c(=O)n2N)CCCC4)cc1`?
Mac1 fbg inh: inactive; Mac1 fbg enh: inactive

What do the screens show for `O=C(O)c1cccc(OCc2ccccc2Cl)c1`?
Mac1 fbg inh: inactive; MT1-MMP txn act: inactive; TNAP act mid DEA: inactive; Mac1 fbg enh: inactive; SF1 activator: 80; RORA act: inactive

Results for O=C(O)CCC(=O)N1CCN(c2ccc(C(=O)c3ccc(F)cc3)cc2)CC1 ?
Mac1 fbg inh: inactive; MT1-MMP txn act: inactive; TNAP act mid DEA: inactive; Mac1 fbg enh: inactive; SF1 activator: inactive; RORA act: inactive

What do the screens show for `COc1ccc(OC)c(C2=NOC(C(=O)N3CCCc4ccccc43)C2)c1` (centres undefined)?
Mac1 fbg inh: inactive; MT1-MMP txn act: inactive; Mac1 fbg enh: inactive

How did COC(=O)Oc1ccc(/C=N/NC(=O)CSCc2ccccc2Br)cc1OC do in these assays?
Mac1 fbg inh: 54; Mac1 fbg enh: inactive

Results for Fc1cccc(Nc2ncnc3c2cnn3-c2ccccc2)c1 ?
MT1-MMP txn act: inactive; TNAP act mid DEA: inactive; SF1 activator: 57; RORA act: 102

What do the screens show for `CCCCN(Cc1ccccc1)C(=O)C1CCN(S(=O)(=O)c2c(C)noc2C)CC1`?
Mac1 fbg inh: inactive; MT1-MMP txn act: inactive; Mac1 fbg enh: inactive

What do the screens show for `C=CCn1c(NC(=O)c2ccccc2)c(C#N)c2nc3ccccc3nc21`?
MT1-MMP txn act: inactive; TNAP act mid DEA: inactive; SF1 activator: inactive; RORA act: inactive

Results for Cc1cc(C(=O)CSc2nncs2)c(C)n1-c1ccc2c(c1)OCO2 ?
Mac1 fbg inh: inactive; MT1-MMP txn act: inactive; TNAP act mid DEA: inactive; Mac1 fbg enh: inactive; SF1 activator: 69; RORA act: inactive

How did COC(=O)c1ccc(C(NC(=O)OCc2ccccc2)/C(F)=C/[C@@H](C)C(=O)NCc2nc3ccccc3s2)cc1 (some centres undefined) do in these assays?
MT1-MMP txn act: inactive

Results for N#Cc1nc(COc2cccc(Cl)c2)oc1NCc1ccco1 ?
Mac1 fbg inh: inactive; TNAP act mid DEA: inactive; Mac1 fbg enh: inactive; SF1 activator: inactive; RORA act: 66

How did Cc1cc(C(=O)Nc2sc(C)c(-c3ccc(F)cc3)c2C(N)=O)no1 do in these assays?
Mac1 fbg inh: inactive; MT1-MMP txn act: inactive; TNAP act mid DEA: inactive; Mac1 fbg enh: inactive; SF1 activator: 85; RORA act: inactive

Results for Clc1ccc(-n2ncc3c(NCCCn4ccnc4)ncnc32)cc1 ?
Mac1 fbg inh: inactive; MT1-MMP txn act: inactive; TNAP act mid DEA: inactive; Mac1 fbg enh: inactive; SF1 activator: inactive; RORA act: inactive

Results for O=C(Nc1ccc(Cn2cccn2)cc1)c1ccc(COc2ccc(Br)cc2)cc1 ?
Mac1 fbg inh: inactive; Mac1 fbg enh: 52

How did Cc1[nH]c2ccc(F)cc2c(=O)c1SC(F)(F)C(F)C(F)(F)F (centres undefined) do in these assays?
Mac1 fbg inh: inactive; MT1-MMP txn act: inactive; TNAP act mid DEA: inactive; Mac1 fbg enh: inactive; SF1 activator: inactive; RORA act: inactive

Results for COc1cc(OC)cc(-c2ncc3ccccn23)c1 ?
MT1-MMP txn act: inactive

What do the screens show for `CCC1=C(OC(=O)N(CC)CC)N2C(=O)OC(=NCC3CC3)[C@]2(Cc2ccccc2)[C@H]2C1=CC[C@H]1C(=O)NC(=O)[C@H]12`?
MT1-MMP txn act: inactive

How did O=C(NNC1=C(C(=O)C(F)(F)F)CCC1)c1ccc(Cl)cc1 do in these assays?
Mac1 fbg inh: 96; MT1-MMP txn act: inactive; Mac1 fbg enh: inactive
